In series [1] the test system is RAC-alpha serine/threonine-protein kinase (Homo sapiens), P31749 [S473D]. Kind of series: Inhibition of recombinant human His6-tagged AKT1 S473D mutant (118 to 480 residues) expressed in baculovirus infected Sf21 cells assessed as remaining activity at 1 uM using crosstide peptide as substrate incubated for 30 mins in presence of [gamma-33P]ATP by filter binding method relative to control. The gist of the method:
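Radiometric panel assay run robotically at 21 °C for 30 min, linear in time and enzyme. […] Activity is expressed as percentage of the compound-omitted control, averaged from triplicates ± S.D.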

The target of series [2] is Mitogen-activated protein kinase 3 (Homo sapiens) (UniProt P27361). Kind of series: Inhibition of recombinant human N-terminal GST-tagged ERK1 (2 to 379 residues) expressed in Escherichia coli assessed as remaining activity at 1 uM using MBP as substrate incubated for 30 mins in presence of [gamma-33P]ATP by filter binding method relative to control. The gist of the method: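 Kinase panel run robotically at 21 °C for 30 min, linear in time and enzyme. […] Compound tested at 1 or 10 µM. Activity given as percentage of incubations without compound, mean of triplicates ± S.D.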

Series [3] concerns the target Serine/threonine-protein kinase Nek2 (Homo sapiens) (UniProt P51955). Kind of series: Inhibition of recombinant human N-terminal His6-tagged NEK2A (1 to 445 residues) expressed in baculovirus infected Sf21 cells assessed as remaining activity at 1 uM using RFRRSRRMI as substrate incubated for 30 mins in presence of [gamma-33P]ATP by filter binding method relative to control.

For series [4], the target named is Serine/threonine-protein kinase PAK 4 (Homo sapiens) (UniProt O96013). Description: Inhibition of recombinant human N-terminal GST-tagged PAK4 (2 to 519 residues) expressed in Escherichia coli assessed as remaining activity at 1 uM using RRRLSFAEPG as substrate incubated for 30 mins in presence of [gamma-33P]ATP by filter binding method relative to control. The gist of the method:
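Radiometric kinase panel run robotically at room temperature (21 °C) for 30 min, linear in time and enzyme. […] Activity is expressed as percent of control without compound, from triplicate determinations ± S.D.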

Series [5] addresses cAMP-dependent protein kinase catalytic subunit alpha (Homo sapiens) (UniProt P17612). Kind of series: Inhibition of recombinant human N-terminal GST-tagged PKAalpha (2 to 351 residues) expressed in Escherichia coli assessed as remaining activity at 1 uM using Kemptide as substrate incubated for 30 mins in presence of [gamma-33P]ATP by filter binding method relative to control. Put shortly: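 Panel assays were run for 30 min at 21 °C, within the linear range for time and enzyme. […] Results are percent activity remaining relative to compound-free control, averaged from triplicate ± S.D.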

The target of series [6] is Serine/threonine-protein kinase Chk1 (Homo sapiens) (UniProt O14757). Description: Inhibition of recombinant human N-terminal GST-tagged CHK1 (1 to 476 residues) expressed in baculovirus infected Sf21 cells assessed as remaining activity at 10 uM using CHKtide as substrate incubated for 30 mins in presence of [gamma-33P]ATP by filter binding method relative to control. The gist of the method: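 Robotic radiometric panel assay, 30 min at room temperature (21 °C), with 10 mM magnesium acetate. […] Compound at 1 or 10 µM. Residual activity expressed relative to compound-free control; triplicate average ± S.D.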

For series [7], the target named is Dual specificity tyrosine-phosphorylation-regulated kinase 2 (Homo sapiens) (UniProt Q92630). Kind of series: Inhibition of recombinant human N-terminal GST-tagged DYRK2 (3 to 528 residues) expressed in Escherichia coli assessed as remaining activity at 10 uM using KKISGRLSPIMTEQ as substrate incubated for 30 mins in presence of [gamma-33P]ATP by filter binding method relative to control. The gist of the method:
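Run robotically for 30 min at 21 °C under linear conditions. Compound at 1 or 10 µM. Percentage activity remaining versus control without compound, triplicate mean ± S.D.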

In series [8] the target is Ribosomal protein S6 kinase alpha-3 (Homo sapiens) (UniProt P51812). Description: Inhibition of recombinant human N-terminal His6-tagged RSK2 (2 to 740 residues) expressed in baculovirus infected Sf21 cells assessed as remaining activity at 10 uM using KKLNRTLSVA as substrate incubated for 30 mins in presence of [gamma-33P]ATP by filter binding method relative to control. The gist of the method: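 Assays ran 30 min at 21 °C, robotically and in the linear range. Remaining activity is given relative to incubations lacking compound, as the average of triplicate determinations ± S.D.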

Series [9] relates to MEF. Kind of series: Inhibition of mTORC2 in MEF cells assessed as reduction in NDRG1 phosphorylation incubated ay 1 uM for 30 mins by immunoblot analysis. The class given is cell-based. Particulars: Mus musculus. The gist of the method:
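Cells (MEFs, wild-type or knockout, or HeLa) kept in 10% serum, then exposed 30 min to inhibitor or vehicle at the stated level. Washed twice in ice-cold PBS and lysed in Tris lysis buffer with CHAPS, phosphatase and protease inhibitors. Lysates cleared at 18000 g and immunoblotted with phospho-specific antibodies and ECL detection. Blots are representative of three experiments.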

The target of series [10] is Mitogen-activated protein kinase; ERK1/ERK2 (Homo sapiens) (UniProt P27361+P28482). Description: Inhibition of ERK1/2 in serum starved/PMA-stimulated HEK293 cells assessed as reduction in RSK activity at 1 uM using crosstide as substrate incubated for 30 mins in presence of [32P]-ATP by liquid-scintillation counting method. The class given is cell-based.
Series [11] has as its system MEF. Kind of series: Growth inhibition of MEF cells assessed reduction in cell viability at 3 uM incubated for 1 to 3 days by crystal violet staining based assay. The class given is toxicity. As to conditions: mouse, time 1-3 day. The gist of the method:
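MEFs seeded at 20000 cells per 1.91 cm2 well, grown overnight in 10% foetal bovine serum, then cultured 1, 2 or 3 days with 3 μM inhibitor, 100 nM rapamycin or DMSO. Medium changed every 24 h with freshly dissolved inhibitors. Cells fixed in 4% paraformaldehyde, stained with 0.1% Crystal Violet, dye extracted in 10% acetic acid, A590 read. Quadruplicate wells, expressed as % of DMSO control.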

Series [12] addresses T1, mTORC1 (Homo sapiens) (UniProt P42345+Q8N122+Q9BVC4). As to conditions: HEK293, dose 100-300 nM, time 30.0 min.
A further series deals with mTORC2 (Homo sapiens) (UniProt P42345+Q6R327+Q9BVC4+Q9BPZ7). Particulars: HEK293, dose 30-1000 nM, time 30.0 min.
Series [13] has as its target T1, mTORC1 (Homo sapiens). Particulars: HEK293, dose 30-1000 nM, time 30.0 min.
For series [14], the target named is Phosphatidylinositol 3-kinase catalytic subunit type 3 (Homo sapiens) (UniProt Q8NEB9). Description: Inhibition of VPS34 (unknown origin) assessed as remaining activity at 10 uM using phosphatidylinositol as substrate incubated for 60 mins in presence of ATP relative to control.

Calls of active or inactive are those of the source. The calls are words filed in the database; no cut-off is given here.

By inhibition is commonly meant the change of the read-out against control, counted positive when it falls.

Mitogen-activated protein kinase 3 (Homo sapiens), sequence (P27361 whole entry, the tested form may be a part): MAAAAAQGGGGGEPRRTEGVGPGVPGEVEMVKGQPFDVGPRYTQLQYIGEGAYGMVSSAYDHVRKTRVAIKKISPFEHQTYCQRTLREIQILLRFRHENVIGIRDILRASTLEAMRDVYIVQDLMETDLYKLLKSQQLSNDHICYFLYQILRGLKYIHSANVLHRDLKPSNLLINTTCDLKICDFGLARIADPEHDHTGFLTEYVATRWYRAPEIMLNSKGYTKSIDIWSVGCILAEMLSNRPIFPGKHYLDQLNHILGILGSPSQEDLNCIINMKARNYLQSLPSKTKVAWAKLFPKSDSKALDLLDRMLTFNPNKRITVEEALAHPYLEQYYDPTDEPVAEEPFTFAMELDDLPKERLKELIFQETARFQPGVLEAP
Mitogen-activated protein kinase; ERK1/ERK2 (Homo sapiens), sequence (P27361 whole entry, looked up): as the sequence (P27361 whole entry, the tested form may be a part) above
Mitogen-activated protein kinase; ERK1/ERK2 (Homo sapiens), sequence (P28482 whole entry, looked up): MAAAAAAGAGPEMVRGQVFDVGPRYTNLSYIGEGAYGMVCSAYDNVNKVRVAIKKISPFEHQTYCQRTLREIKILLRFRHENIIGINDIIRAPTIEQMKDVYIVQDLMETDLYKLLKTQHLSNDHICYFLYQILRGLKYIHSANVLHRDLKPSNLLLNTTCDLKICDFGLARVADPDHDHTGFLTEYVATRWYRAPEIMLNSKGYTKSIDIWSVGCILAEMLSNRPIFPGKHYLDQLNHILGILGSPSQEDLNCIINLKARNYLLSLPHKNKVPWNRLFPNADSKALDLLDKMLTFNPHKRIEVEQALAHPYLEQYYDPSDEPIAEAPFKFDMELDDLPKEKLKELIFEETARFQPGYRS
RAC-alpha serine/threonine-protein kinase (Homo sapiens), P31749 [S473D], sequence (P31749 whole entry S473D, the tested form may be a part): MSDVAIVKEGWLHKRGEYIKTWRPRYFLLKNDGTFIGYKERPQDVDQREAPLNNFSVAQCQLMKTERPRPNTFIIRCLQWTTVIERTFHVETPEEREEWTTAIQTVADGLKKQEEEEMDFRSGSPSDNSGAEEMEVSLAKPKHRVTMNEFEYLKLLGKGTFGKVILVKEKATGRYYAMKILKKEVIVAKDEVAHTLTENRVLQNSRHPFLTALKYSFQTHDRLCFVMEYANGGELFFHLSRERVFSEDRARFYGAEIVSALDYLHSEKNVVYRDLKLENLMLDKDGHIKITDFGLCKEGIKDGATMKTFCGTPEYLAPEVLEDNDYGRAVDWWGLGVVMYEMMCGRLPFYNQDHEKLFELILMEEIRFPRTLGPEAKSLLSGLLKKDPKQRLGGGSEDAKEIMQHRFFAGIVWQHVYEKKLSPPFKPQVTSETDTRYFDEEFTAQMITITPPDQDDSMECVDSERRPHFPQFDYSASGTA
Serine/threonine-protein kinase Nek2 (Homo sapiens), sequence (P51955 whole entry, the tested form may be a part): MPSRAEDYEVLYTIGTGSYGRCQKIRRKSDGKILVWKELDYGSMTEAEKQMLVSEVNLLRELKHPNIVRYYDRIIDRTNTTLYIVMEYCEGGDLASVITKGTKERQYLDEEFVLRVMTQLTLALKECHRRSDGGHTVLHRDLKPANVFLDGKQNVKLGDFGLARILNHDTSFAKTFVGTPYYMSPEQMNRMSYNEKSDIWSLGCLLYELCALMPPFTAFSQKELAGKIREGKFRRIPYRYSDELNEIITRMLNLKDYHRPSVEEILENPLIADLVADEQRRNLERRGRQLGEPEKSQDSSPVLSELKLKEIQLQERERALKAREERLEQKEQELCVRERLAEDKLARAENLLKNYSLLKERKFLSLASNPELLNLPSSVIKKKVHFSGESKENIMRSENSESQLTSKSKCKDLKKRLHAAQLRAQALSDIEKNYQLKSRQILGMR
Serine/threonine-protein kinase PAK 4 (Homo sapiens), sequence (O96013 whole entry, looked up, the tested form may be a part): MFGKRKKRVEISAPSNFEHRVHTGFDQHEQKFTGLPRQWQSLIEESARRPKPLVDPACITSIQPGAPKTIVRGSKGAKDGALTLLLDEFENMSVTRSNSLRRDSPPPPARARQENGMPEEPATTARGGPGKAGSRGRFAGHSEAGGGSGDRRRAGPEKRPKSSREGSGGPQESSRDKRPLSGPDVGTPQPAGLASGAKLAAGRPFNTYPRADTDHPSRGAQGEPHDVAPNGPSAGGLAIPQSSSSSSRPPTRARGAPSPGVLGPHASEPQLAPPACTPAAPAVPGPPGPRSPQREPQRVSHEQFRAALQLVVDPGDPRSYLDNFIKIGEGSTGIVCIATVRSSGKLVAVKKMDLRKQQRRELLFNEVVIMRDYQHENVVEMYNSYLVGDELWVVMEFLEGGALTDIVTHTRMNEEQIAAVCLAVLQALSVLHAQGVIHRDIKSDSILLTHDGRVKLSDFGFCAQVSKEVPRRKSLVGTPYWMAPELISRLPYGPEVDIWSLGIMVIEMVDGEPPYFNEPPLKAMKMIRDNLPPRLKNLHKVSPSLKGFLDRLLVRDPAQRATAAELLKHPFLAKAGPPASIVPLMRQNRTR
Dual specificity tyrosine-phosphorylation-regulated kinase 2 (Homo sapiens), sequence (Q92630 whole entry, the tested form may be a part): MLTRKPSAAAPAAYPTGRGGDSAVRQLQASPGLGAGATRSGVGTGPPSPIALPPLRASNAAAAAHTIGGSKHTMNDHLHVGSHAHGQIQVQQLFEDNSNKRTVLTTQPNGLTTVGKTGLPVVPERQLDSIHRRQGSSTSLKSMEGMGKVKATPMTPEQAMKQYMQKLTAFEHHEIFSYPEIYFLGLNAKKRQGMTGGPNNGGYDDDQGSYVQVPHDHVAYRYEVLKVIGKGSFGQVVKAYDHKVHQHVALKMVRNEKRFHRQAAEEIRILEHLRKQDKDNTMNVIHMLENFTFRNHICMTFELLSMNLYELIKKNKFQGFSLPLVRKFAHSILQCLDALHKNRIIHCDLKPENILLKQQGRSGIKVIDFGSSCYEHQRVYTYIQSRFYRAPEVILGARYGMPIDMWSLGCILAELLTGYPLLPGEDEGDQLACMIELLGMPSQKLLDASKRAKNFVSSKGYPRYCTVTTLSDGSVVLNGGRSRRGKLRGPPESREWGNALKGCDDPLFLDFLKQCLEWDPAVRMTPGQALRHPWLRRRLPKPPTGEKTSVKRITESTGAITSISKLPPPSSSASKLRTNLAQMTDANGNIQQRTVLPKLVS
Serine/threonine-protein kinase Chk1 (Homo sapiens), sequence (O14757 whole entry, the tested form may be a part): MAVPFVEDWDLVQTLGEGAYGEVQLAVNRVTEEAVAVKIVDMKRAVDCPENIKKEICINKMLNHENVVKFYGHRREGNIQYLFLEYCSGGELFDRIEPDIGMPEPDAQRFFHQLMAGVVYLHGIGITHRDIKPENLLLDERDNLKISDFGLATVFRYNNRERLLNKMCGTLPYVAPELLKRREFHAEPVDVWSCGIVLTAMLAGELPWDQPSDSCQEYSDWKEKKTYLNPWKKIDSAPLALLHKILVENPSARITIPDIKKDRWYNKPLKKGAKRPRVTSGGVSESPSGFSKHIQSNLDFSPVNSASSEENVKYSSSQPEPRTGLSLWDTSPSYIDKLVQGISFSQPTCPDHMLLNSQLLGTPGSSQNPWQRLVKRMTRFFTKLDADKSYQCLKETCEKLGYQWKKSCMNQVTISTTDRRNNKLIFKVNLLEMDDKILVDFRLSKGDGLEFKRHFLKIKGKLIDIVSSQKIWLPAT
Ribosomal protein S6 kinase alpha-3 (Homo sapiens), sequence (P51812 whole entry, the tested form may be a part): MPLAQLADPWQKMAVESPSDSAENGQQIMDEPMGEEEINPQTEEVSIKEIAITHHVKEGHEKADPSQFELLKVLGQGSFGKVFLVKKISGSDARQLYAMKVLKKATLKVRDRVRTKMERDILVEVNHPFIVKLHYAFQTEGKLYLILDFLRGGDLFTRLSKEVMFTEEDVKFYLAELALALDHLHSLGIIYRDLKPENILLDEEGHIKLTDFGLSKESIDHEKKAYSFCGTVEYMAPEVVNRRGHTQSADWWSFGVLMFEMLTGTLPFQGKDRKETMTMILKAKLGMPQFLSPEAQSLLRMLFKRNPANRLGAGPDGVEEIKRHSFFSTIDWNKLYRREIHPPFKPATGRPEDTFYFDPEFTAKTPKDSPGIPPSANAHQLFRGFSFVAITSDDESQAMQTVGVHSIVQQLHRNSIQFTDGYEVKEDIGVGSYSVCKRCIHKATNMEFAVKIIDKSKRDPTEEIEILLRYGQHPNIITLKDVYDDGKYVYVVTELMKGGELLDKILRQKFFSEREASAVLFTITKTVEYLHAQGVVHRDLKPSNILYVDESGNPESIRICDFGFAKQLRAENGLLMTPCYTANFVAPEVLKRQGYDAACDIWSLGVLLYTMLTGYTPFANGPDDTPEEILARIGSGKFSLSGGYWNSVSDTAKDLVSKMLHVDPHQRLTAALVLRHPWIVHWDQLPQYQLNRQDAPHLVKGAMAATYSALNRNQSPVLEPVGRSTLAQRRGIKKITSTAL

Consider `COc1ccc(-c2ccc3c(N4CCOCC4)nc(N4C[C@@H](C)O[C@@H](C)C4)nc3n2)cc1CO` [Ku-0063794], for which the Activity is 98% in series [1]; 102% in [2]; 92% in [3]; 110% in [4]; 115% in [5]; 86% in series [6]. Besides, the Activity in series [7] came out at 96%; in [8], 104%; in [14], 93%. In the series with MEF [9], the inhibition entry is “Active”. The inhibition entry in series [10] is “inactive”. Moreover, the “growth inhibition (GI)” value in the series with MEF [11] is listed as “Toxic”. The inhibition on mTORC1 (Homo sapiens) [12] was 100%; at mTORC2 (Homo sapiens), “Dose-Dependent Effect”; at mTORC1 (Homo sapiens) [13], “Dose-Dependent Effect”.

The record behind these values is ChEMBL document CHEMBL5678799 (Biochem J, 2009).
